The text below walks through data of ChEMBL document CHEMBL1932987, “Straightforward palladium-mediated synthesis and biological evaluation of benzo[j]phenanthridine-7,12-diones as anti-tuberculosis agents” (Eur J Med Chem, 2012).

One data set deals with Salmonella typhimurium. In words: Genotoxicity in Salmonella Typhimurium expressing episomal lux operon assessed as concentration required to cause toxicity in presence of S9 fraction. In kind it is organism-based. Conditions: salmonella enterica subsp. enterica serovar typhimurium. The method, boiled down:
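VITOTOX with genetically engineered Salmonella typhimurium strains, with or without S9 from aroclor-treated rat liver. Genotoxicity reported by a luxCDABE reporter under the RecN promoter. Tested at 10, 1 and 0.1 µM; lowest concentration showing cytotoxicity recorded.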

Data set [1] in a line: Cytotoxicity against human HepG2/C3A cells after 24 hrs by neutral red uptake assay. It counts as cell-based. The method, boiled down: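 C3A hepatocytes in DMEM + 10% FCS, 40,000 per well, recovered at 37 °C, 5% CO2. Exposed 24 h to final 10, 3, 1, 0.3, 0.1 µM from 1 mM DMSO stocks. Neutral red added for 3 h, extracted with ethanol/acetic acid, OD read at 530 nm with 620 nm reference. IC50 = 50% neutral red uptake.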

Data set [2] deals with Mycobacterium tuberculosis. In words: Antimycobacterial activity against Mycobacterium tuberculosis H37Rv expressing pSMT1 after 1 to 7 days by luminescent assay. In kind it is functional. The method, boiled down: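 Luminescent M.tb. H37Rv carrying pSMT1 (luxAB, hsp60 promoter) in 7H9 + 10% FCS. Bacteria filtered, recovered 1 h at 37 °C, 5% CO2, added at 50,000 RLU/ml. Serial dilutions from 1 mM DMSO stocks, triplicate wells. Luminometry after 1, 3 and 7 days; MIC50 = 50% growth reduction.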

Data set [3] can be described thus: Selectivity index, ratio of IC50 for human HepG2/C3A cells to MIC50 for Mycobacterium tuberculosis H37Rv. In kind it is functional. The method, boiled down:
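Selectivity index is the IC50 from the C3A neutral red uptake assay divided by the MIC50 against luminescent M.tb. H37Rv.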

Data set [4] deals with Mycobacterium tuberculosis. The data set is described as follows: Antimycobacterial activity against Mycobacterium tuberculosis H37Rv expressing pSMT1 after 1 to 7 days by BACTEC 460-TB assay. It counts as functional. The method, boiled down:
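Radiometric BACTEC 460-TB culture of M.tb. H37Rv in 7H9-based medium. Pre-culture grown to GI 300, then inoculated into a fresh vial with serial compound dilutions made at 40x final concentration from 1 mM DMSO stocks. GI (14C-palmitate to 14CO2) read daily against untreated inocula diluted 100-fold at inoculation. MIC99 taken as 99% inhibition. Each measurement done at least twice.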

Data set [5] in a line: Cytotoxicity against mouse J774 cells assessed as viability at 1 uM after 7 days by neutral red uptake assay. It counts as cell-based. The conditions noted are these: read-out: Activity. The method, boiled down:
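Uninfected J774 macrophages exposed to compound in parallel with the infection assay; viability read by neutral red uptake over the same exposure period.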

Data set [6] in a line: Induction of DNA fragmentation in human HepG2/C3A cells at 1 uM after 24 hrs by alkaline comet assay (reference value: 3.69%). It counts as toxicity, cell-based. The method, boiled down: (§1)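 Alkaline comet assay on C3A cells, 100,000 per well, pre-incubated 24 h with compound at 3, 1, 0.3 or 0.1 µM. Cells embedded in agarose on slides, lysed 1 h, electrophoresed 20 min at 300 mA, neutralized, stained with gel red. % tail DNA measured by fluorescence microscopy; compared with negative control by Mann-Whitney U test.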

Data set [7] deals with Mycobacterium tuberculosis. In words: Antimycobacterial activity against Mycobacterium tuberculosis H37Rv infected in mouse J774 cells assessed as reduction of parasite growth at 0.3 uM after 7 days by luminescence assay. It counts as functional, organism-based. The method, boiled down:
(§2)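 Murine J774 macrophages, 100,000 per well, recovered overnight, then infected with luminescent M.tb. H37Rv (10^4 CFU, MOI 0.1) in DMEM with penicillin and Fungizone. Cells treated with compound at final 10, 3, 1, 0.3, 0.1 µM. Monolayers lysed after 1, 3 or 7 days; intracellular bacteria read by luminometry of lysate. Triplicate cultures, mean RLU.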

Data set [8] is described as follows: Induction of DNA fragmentation in human HepG2/C3A cells at 3 uM after 24 hrs by alkaline comet assay (reference value: 3.69%). In kind it is toxicity, cell-based. The method, boiled down: as §1
Data set [9] relates to Mycobacterium tuberculosis. In words: Antimycobacterial activity against Mycobacterium tuberculosis H37Rv infected in mouse J774 cells assessed as reduction of parasite growth at 1 uM after 7 days by luminescence assay. It counts as functional. More on the design: scale not given: the % may be the effect or the level left. The method, boiled down:
as §2

For data set [10], the system named is Mycobacterium tuberculosis. In words: Antimycobacterial activity against Mycobacterium tuberculosis H37Rv infected in mouse J774 cells assessed as reduction of parasite growth at 1 uM after 3 days by luminescence assay. The arrangement: scale not given: the % may be the effect or the level left. It counts as functional. The method, boiled down: as §2
Data set [11] is described as follows: Induction of DNA fragmentation in human HepG2/C3A cells at 0.3 uM after 24 hrs by alkaline comet assay (reference value: 3.69%). In kind it is toxicity, cell-based. The method, boiled down: as §1
The subject of data set [12] is Mycobacterium tuberculosis. The data set is described as follows: Antimycobacterial activity against Mycobacterium tuberculosis H37Rv infected in mouse J774 cells assessed as reduction of parasite growth at 1 uM after 1 day by luminescence assay. It counts as functional. The arrangement: scale not given: the % may be the effect or the level left. The method, boiled down:
as §2

A short description of data set [13]: Induction of DNA fragmentation in human HepG2/C3A cells at 0.1 uM after 24 hrs by alkaline comet assay (reference value: 3.69%). It counts as toxicity, cell-based. The method, boiled down:
as §1

Converted amounts (≈) assume the structure as drawn. The source made the active and inactive calls. The calls are words filed in the database; no cut-off is given here.

For orientation: IC50 means the concentration needed to halve the response being measured. A word on the MIC50: it is the lowest concentration that inhibits either 50% of growth or 50% of the strains tested, depending on the study. As to `COc1ccc2ncc3c(c2c1)C(=O)c1ccccc1C3=O`, the Activity in the data set with Salmonella typhimurium was 10 µM. This compound also returned an IC50 in data set [1] of 0.95 µM. The MIC50 in data set [2] is 0.43 µM (≈ 0.124 µg/mL). Also, the “Selectivity Index” value in data set [3] was 2.22.

For orientation: MIC99 means the lowest concentration that inhibits either 99% of growth or 99% of the strains tested, depending on the study. Regarding `O=C1c2ccccc2C(=O)c2c1cnc1ccc(F)cc21`, in the data set with Salmonella typhimurium, the Activity was determined as 1 µM. This compound also gave an IC50 in [1] of 1.09 µM. The compound also gave an MIC50 in data set [2] of 0.74 µM (≈ 0.205 µg/mL). Also, the “Selectivity Index” value in data set [3] is given as 1.46. This compound registered an MIC99 in data set [4] of 1.38 µM (≈ 0.383 µg/mL).

Consider `O=C1c2ccccc2C(=O)c2c1cnc1ccccc21`, for which the Activity with Salmonella typhimurium amounted to 1 µM. Half-maximal inhibition in data set [1] (IC50) required 1.51 µM. The compound further gave an MIC50 in data set [2] of 1.2 µM (≈ 0.311 µg/mL). Moreover, the “Selectivity Index” value in [3] turned out to be 1.26. For the same compound, the MIC99 in data set [4] was 1.9 µM (≈ 0.493 µg/mL).

For the compound `COc1cccc2c3c(cnc12)C(=O)c1ccccc1C3=O`, the Activity with Salmonella typhimurium was 10 µM. In [1], this compound returned an IC50 of 2.4 µM. Also, the MIC50 in data set [2] was found to be 1.66 µM (≈ 0.48 µg/mL). The “Selectivity Index” value in data set [3] is recorded as 1.45. In addition, the MIC99 in [4] worked out at 2.74 µM (≈ 0.793 µg/mL).

In the case of `O=C1c2ccccc2C(=O)c2c1cnc1ccc(Cl)cc21`, in the data set with Salmonella typhimurium, the Activity was 1 µM. This compound also yielded a concentration for half-maximal inhibition (IC50) in [1] of 1.56 µM. The compound also yielded an MIC50 in data set [2] of 1.03 µM (≈ 0.303 µg/mL). Further, the “Selectivity Index” value in [3] is 1.5. For the same compound, the MIC99 in data set [4] was found to be 1.35 µM (≈ 0.397 µg/mL).

Turning to `Cc1ccc2c3c(cnc2c1)C(=O)c1ccccc1C3=O`, the viability at 168 h, 1 µM in [5] is 92.9%. Moreover, the Activity was 2.15% in data set [6]; 10 µM with Salmonella typhimurium; 3.31% in data set [8]; 83.5% in [9]; 74.2% in data set [10]; 2.52% in data set [11]. Also, the figures for the Activity in data set [12] and in [13] were 47.6% and 3.47%, respectively. Besides, half-maximal inhibition in data set [1] (IC50) was put at 3.21 µM. Also, the outcome in data set [7] was inactive. Besides, the MIC50 in data set [2] is 0.21 µM (≈ 0.0574 µg/mL). In addition, the “Selectivity Index” value in data set [3] was 15.29. For the same compound, in data set [4], the MIC99 came out at 0.64 µM (≈ 0.175 µg/mL).

With `Cc1cccc2c3c(cnc12)C(=O)c1ccccc1C3=O`, the Activity in the data set on Salmonella typhimurium turned out to be 10 µM. In data set [1], this compound gave an IC50 of 3.96 µM. Further, the MIC50 in [2] is 3.68 µM (≈ 1.01 µg/mL). In addition, the “Selectivity Index” value in [3] was determined as 1.08. In addition, the MIC99 in data set [4] turned out to be 4.3 µM (≈ 1.18 µg/mL).

`NNC(=O)c1ccncc1` [ISONIAZID] gave an MIC50 in data set [2] of 0.54 µM (≈ 0.0741 µg/mL).

For `Cc1ccc2ncc3c(c2c1)C(=O)c1ccccc1C3=O`, the Activity in the data set on Salmonella typhimurium was determined as 10 µM. Further, in data set [1], half-maximal inhibition (IC50) was put at 1.48 µM. Further, the MIC50 in [2] amounted to 0.88 µM (≈ 0.24 µg/mL). Also, the “Selectivity Index” value in data set [3] is recorded as 1.69. This compound also showed an MIC99 in data set [4] of 1.53 µM (≈ 0.418 µg/mL).
